The term inhibition denotes the change of the read-out against control, counted positive when it falls.

Experimental findings from ChEMBL document CHEMBL5653631, “A Potent and Selective ULK1 Inhibitor Suppresses Autophagy and Sensitizes Cancer Cells to Nutrient Stress” (iScience, 2018) are described below.

Assay [1] deals with T1, Inhibitor of nuclear factor kappa-B kinase subunit epsilon (Homo sapiens) (UniProt Q14164).
T1 sequence (whole entry): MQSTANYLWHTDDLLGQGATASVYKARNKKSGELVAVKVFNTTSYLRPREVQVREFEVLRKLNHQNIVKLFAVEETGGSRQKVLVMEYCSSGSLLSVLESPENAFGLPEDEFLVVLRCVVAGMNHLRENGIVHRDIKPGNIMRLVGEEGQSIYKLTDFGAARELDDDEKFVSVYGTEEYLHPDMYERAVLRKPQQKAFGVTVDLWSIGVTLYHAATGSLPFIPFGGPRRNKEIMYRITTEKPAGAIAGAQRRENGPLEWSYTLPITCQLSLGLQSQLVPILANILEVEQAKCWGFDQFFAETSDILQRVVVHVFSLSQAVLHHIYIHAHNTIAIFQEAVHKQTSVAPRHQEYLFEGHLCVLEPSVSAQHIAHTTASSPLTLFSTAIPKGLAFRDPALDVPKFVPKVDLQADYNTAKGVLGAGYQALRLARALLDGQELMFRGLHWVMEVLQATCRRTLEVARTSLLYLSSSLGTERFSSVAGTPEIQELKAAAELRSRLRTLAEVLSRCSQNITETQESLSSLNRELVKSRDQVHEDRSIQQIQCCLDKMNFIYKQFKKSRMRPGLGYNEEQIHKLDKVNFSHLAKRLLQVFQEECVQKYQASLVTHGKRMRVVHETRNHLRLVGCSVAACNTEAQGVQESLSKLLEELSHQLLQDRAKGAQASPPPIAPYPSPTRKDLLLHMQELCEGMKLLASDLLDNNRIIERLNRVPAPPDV
Kind of assay: Inhibition of human recombinant IKKe at 40 nM in presence of ATP by radiometric assay relative to control.

The target in assay [2] is Serine/threonine-protein kinase SIK2 (Homo sapiens) (UniProt Q9H0K1). Kind of assay: Inhibition of human recombinant QIK at 40 nM related to control ULK1.
Sequence of Serine/threonine-protein kinase SIK2 (Homo sapiens) (Q9H0K1 whole entry, looked up): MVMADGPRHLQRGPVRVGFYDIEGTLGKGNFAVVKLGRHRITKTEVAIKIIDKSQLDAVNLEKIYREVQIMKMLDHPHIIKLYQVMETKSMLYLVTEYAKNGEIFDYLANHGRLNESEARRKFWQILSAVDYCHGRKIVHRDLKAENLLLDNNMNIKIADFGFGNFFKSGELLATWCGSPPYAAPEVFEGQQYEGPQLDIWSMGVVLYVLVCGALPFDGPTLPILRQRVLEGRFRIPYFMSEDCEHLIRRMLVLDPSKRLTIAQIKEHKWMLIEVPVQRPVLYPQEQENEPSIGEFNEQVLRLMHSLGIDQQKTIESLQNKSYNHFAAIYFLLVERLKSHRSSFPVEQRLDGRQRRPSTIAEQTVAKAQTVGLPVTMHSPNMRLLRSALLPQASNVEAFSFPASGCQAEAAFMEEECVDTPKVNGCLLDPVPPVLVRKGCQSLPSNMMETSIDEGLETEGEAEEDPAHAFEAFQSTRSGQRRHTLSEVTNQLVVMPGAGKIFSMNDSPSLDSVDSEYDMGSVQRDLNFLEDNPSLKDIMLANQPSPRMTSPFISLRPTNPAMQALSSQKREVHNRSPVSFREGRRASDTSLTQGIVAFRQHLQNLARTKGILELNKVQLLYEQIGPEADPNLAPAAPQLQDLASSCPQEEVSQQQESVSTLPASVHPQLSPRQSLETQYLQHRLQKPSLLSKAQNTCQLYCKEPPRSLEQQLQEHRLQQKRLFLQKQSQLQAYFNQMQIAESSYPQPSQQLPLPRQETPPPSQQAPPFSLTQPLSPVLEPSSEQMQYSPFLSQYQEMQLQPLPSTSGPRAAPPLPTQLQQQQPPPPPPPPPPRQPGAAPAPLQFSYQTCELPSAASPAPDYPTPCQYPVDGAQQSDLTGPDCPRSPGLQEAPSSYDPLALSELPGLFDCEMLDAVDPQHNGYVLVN
Assay [3] deals with Interferon-induced, double-stranded RNA-activated protein kinase (Homo sapiens) (UniProt P19525). Kind of assay: Inhibition of human recombinant PKR at 40 nM in presence of ATP by radiometric assay relative to control.
Sequence of Interferon-induced, double-stranded RNA-activated protein kinase (Homo sapiens) (P19525 whole entry): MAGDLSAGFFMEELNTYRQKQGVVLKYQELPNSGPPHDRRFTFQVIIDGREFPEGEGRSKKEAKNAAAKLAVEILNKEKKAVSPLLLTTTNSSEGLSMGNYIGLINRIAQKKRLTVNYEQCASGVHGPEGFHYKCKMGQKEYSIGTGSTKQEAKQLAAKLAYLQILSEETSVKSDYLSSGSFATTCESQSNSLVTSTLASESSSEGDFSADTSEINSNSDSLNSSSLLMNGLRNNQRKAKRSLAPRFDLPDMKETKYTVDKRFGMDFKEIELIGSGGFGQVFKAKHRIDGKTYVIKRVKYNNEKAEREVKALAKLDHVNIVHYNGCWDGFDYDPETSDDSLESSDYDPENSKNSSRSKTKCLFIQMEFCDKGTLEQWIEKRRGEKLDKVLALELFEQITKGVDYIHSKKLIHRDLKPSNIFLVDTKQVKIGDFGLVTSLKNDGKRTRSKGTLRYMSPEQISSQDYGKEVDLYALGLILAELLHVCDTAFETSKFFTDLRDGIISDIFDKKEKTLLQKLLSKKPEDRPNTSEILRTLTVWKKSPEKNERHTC
Assay [4] concerns the target Tyrosine-protein kinase receptor UFO (Homo sapiens) (UniProt P30530). Description: Inhibition of human recombinant AXL at 40 nM related to control ULK1. The gist of the method: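 Radiometric activity assays in a panel of 327 human recombinant kinases, each run in duplicate at one inhibitor concentration. Activity remaining is expressed as percent of vehicle control, and percent inhibition is calculated as 100% minus percent activity remaining.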

The target of assay [5] is Serine/threonine-protein kinase 32B (Homo sapiens) (UniProt Q9NY57). Kind of assay: Inhibition of human recombinant YANK2 at 40 nM in presence of ATP by radiometric assay relative to control.
Sequence of Serine/threonine-protein kinase 32B (Homo sapiens) (Q9NY57 whole entry): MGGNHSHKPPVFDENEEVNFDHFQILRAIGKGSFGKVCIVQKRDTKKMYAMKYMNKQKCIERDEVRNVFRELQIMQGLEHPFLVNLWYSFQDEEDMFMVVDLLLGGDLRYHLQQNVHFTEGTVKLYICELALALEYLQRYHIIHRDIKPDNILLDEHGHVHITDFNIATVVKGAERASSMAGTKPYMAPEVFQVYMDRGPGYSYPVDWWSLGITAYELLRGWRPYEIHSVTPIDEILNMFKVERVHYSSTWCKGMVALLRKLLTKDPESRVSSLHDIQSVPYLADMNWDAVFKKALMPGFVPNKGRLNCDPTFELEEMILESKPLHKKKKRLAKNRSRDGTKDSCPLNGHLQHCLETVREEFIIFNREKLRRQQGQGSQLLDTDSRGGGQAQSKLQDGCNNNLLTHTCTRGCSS
The target in assay [6] is TGF-beta receptor type-2 (Homo sapiens) (UniProt P37173). Description: Inhibition of human recombinant TGFbR2 at 40 nM in presence of ATP by radiometric assay relative to control.
For assay [7], the target named is Casein kinase I isoform gamma-1 (Homo sapiens) (UniProt Q9HCP0). Kind of assay: Inhibition of human recombinant CK1g1 at 40 nM in presence of ATP by radiometric assay relative to control.
Sequence of Casein kinase I isoform gamma-1 (Homo sapiens) (Q9HCP0 whole entry, looked up, canonical isoform): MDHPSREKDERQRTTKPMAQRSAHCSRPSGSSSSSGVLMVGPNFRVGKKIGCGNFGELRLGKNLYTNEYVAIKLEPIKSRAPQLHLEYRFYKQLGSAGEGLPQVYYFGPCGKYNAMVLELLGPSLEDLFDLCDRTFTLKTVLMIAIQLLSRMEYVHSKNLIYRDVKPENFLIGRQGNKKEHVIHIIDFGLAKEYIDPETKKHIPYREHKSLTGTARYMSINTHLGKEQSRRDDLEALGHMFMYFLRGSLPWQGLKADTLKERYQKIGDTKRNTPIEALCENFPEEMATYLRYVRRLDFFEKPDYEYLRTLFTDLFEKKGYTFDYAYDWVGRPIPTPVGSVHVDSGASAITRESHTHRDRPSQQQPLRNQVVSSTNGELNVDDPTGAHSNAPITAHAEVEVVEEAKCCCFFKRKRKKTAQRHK
For assay [8], the target named is cAMP-dependent protein kinase catalytic subunit beta (Homo sapiens) (UniProt P22694). Description: Inhibition of human recombinant PKACbeta at 40 nM in presence of ATP by radiometric assay relative to control.
For assay [9], the target named is Proto-oncogene tyrosine-protein kinase Src (Homo sapiens) (UniProt P12931). Description: Inhibition of human recombinant SRC at 500 nM in presence of ATP by radiometric assay relative to control.
Sequence of Proto-oncogene tyrosine-protein kinase Src (Homo sapiens) (P12931 2-536 limits assumed): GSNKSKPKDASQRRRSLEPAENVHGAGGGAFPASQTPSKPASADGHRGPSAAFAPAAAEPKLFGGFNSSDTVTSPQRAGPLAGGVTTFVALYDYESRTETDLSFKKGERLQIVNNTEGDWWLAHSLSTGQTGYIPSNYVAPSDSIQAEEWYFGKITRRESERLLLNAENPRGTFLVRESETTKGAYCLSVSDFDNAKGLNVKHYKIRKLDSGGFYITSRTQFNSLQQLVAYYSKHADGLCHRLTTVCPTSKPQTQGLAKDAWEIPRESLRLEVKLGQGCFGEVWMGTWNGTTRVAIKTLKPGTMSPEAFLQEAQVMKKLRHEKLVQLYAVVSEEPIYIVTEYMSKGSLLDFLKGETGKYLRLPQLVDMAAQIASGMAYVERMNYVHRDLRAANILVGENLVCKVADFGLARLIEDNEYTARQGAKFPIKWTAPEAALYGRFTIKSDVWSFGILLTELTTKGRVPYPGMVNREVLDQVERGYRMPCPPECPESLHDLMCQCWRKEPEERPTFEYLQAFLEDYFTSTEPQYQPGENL
The target of assay [10] is T2, Serine/threonine-protein kinase 17B (Homo sapiens) (UniProt O94768).
T2 sequence (whole entry): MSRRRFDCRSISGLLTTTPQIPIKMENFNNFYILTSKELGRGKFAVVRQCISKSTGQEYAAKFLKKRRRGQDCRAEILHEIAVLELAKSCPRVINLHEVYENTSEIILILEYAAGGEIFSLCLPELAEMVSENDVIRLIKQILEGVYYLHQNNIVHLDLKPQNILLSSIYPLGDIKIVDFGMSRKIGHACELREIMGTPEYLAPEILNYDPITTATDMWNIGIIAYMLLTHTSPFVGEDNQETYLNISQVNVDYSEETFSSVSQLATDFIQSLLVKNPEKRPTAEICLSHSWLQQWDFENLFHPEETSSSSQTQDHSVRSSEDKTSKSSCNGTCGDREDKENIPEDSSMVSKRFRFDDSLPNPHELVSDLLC
Kind of assay: Inhibition of human recombinant DRAK2 at 500 nM related to control ULK1.

The target in assay [11] is PAS domain-containing serine/threonine-protein kinase (Homo sapiens) (UniProt Q96RG2). Kind of assay: Inhibition of human recombinant PASK at 500 nM in presence of ATP by radiometric assay relative to control.
Assay [12] has as its target T3, Inhibitor of nuclear factor kappa-B kinase subunit alpha (Homo sapiens) (UniProt O15111).
T3 sequence (whole entry): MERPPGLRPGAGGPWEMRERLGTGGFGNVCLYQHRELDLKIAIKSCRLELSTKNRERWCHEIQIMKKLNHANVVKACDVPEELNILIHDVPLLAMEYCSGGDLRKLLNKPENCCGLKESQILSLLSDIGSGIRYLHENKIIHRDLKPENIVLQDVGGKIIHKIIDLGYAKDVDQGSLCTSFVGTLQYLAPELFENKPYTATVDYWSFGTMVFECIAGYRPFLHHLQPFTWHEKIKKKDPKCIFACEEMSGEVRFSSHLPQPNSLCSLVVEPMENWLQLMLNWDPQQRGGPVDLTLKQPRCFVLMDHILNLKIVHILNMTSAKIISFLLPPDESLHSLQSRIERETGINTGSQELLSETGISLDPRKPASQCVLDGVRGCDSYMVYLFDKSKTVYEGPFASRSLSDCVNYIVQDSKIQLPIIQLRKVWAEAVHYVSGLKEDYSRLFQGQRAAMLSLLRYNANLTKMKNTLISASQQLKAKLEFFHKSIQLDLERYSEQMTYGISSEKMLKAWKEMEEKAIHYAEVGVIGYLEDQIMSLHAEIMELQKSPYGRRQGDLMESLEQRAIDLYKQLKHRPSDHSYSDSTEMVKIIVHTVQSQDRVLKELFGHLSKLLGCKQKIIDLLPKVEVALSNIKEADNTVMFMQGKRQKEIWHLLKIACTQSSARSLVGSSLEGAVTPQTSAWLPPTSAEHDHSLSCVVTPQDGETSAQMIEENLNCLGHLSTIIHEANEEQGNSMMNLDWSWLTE
Description: Inhibition of human recombinant IKKa at 500 nM related to control ULK1.

Assay [13] deals with cAMP-dependent protein kinase catalytic subunit beta (Homo sapiens) (UniProt P22694). Description: Inhibition of human recombinant PKACbeta at 15 nM in presence of ATP by radiometric assay relative to control.
Assay [14] deals with Serine/threonine-protein kinase/endoribonuclease IRE1 (Homo sapiens) (UniProt O75460). Description: Inhibition of human recombinant IRE1 at 15 nM related to control ULK1.
Sequence of Serine/threonine-protein kinase/endoribonuclease IRE1 (Homo sapiens) (O75460 19-977 limits assumed): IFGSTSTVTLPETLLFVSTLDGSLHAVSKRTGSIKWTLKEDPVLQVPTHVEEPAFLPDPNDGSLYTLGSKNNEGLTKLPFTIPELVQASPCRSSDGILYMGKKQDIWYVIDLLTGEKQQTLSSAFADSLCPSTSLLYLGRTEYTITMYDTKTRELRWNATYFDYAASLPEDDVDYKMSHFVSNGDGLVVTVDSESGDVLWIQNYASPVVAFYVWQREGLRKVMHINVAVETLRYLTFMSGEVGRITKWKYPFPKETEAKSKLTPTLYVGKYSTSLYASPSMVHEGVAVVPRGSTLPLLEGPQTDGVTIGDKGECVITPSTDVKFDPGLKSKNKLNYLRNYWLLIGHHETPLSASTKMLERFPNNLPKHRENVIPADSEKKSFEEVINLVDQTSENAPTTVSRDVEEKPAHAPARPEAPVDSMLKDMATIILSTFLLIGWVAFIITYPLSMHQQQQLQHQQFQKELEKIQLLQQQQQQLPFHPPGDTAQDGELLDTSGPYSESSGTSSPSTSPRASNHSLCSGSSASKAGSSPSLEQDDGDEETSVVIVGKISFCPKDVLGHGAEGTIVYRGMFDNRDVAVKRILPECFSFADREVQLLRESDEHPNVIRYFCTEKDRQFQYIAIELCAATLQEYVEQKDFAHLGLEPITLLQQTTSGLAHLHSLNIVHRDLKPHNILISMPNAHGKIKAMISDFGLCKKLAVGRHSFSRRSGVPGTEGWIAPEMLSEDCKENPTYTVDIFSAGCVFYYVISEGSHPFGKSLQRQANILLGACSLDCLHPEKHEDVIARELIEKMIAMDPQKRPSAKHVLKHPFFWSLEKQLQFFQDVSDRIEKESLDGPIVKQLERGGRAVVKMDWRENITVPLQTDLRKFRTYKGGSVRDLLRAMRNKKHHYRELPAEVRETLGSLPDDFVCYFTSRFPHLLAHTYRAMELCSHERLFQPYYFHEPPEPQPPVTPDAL
Assay [15] deals with Homeodomain-interacting protein kinase 3 (Homo sapiens) (UniProt Q9H422). Kind of assay: Inhibition of human recombinant HIPK3 at 15 nM related to control ULK1.
Sequence of Homeodomain-interacting protein kinase 3 (Homo sapiens) (Q9H422 whole entry, looked up): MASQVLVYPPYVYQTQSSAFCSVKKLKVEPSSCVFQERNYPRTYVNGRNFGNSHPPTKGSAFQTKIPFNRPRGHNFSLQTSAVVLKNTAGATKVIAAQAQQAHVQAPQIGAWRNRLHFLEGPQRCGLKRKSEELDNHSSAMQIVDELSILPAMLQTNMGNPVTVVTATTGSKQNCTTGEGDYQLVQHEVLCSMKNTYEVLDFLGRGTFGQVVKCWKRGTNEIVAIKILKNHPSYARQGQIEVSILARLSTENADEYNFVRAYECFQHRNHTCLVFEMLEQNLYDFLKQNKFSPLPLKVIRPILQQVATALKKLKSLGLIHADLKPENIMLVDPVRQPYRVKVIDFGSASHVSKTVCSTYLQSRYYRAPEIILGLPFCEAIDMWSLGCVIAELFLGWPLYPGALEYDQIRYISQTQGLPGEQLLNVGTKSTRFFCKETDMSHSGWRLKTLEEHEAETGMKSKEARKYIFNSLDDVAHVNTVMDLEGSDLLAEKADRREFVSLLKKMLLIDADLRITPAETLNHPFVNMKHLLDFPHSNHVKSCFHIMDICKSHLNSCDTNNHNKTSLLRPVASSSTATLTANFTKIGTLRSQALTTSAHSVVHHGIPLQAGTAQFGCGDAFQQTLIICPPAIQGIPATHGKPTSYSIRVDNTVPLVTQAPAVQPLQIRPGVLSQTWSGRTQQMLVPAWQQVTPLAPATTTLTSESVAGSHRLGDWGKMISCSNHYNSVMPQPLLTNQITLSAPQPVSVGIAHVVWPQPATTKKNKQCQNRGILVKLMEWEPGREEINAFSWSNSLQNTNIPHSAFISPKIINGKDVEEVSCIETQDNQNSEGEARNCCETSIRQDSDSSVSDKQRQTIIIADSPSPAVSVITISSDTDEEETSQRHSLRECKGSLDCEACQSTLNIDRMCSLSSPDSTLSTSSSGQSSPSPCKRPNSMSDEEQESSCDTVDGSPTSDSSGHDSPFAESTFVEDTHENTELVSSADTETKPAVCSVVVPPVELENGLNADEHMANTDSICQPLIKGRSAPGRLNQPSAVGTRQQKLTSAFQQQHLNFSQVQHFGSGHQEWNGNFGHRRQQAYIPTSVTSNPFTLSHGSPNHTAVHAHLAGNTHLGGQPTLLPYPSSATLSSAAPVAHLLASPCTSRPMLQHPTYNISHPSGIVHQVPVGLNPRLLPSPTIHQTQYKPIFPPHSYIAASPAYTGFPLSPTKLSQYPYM

As for `O=C(N[C@@H](C1CC1)C(F)(F)F)c1cc(-c2cnn3cc(-c4ccc(F)cc4)cnc23)cs1`, the inhibition in [1] is 30%; in assay [3], 0%; in [5], 3%; in assay [6] it was 47%; in assay [7] it was 0%; in [8], 0%. Besides, the fold change (FC) was found to be 0.74 in assay [2] and 0.07 in assay [4].
With `CNC(=O)c1ccccc1Oc1nc(Nc2cc(OC)c(OC)c(OC)c2)ncc1Br`, the inhibition in assay [9] was found to be 19%; in [11], 10%. The values for the fold change (FC) in [10] and in assay [12] were 0.08 and 0.03, respectively.
With `CC(C)[C@H](NC(=O)c1cc(-c2cnn3cc(-c4ccc(OCCN5CCCCC5)cc4)cnc23)cs1)C(F)(F)F`, the inhibition in assay [13] was determined as 0%. Moreover, the fold change (FC) in [14] and in assay [15] was 0 each time.
